pKd: −log10 of the molar value. Activity calls are given as the source filed them. Peptide text beside a SMILES is read from it.
Tests used:
[1] = test system: MDA-MB-435; assay: Drug uptake in human MDA-MB-435 cells assessed as internalization at 10 '-5 mol/L after 30 mins by fluorescence microscopy; type: ADME, cell-based; conditions: mda-mb-435, 0.5 h, 10 µM
Outline: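 MDA-MB-435 cells (50 000) grown on coverslips for 24 h at 37 °C, then given FITC-labeled peptide at 10−5 mol/L in serum-free medium for 30 min at 37 °C. Washed, fixed on ice with 2% formaldehyde for 20 min, nuclei stained with DAPI. Imaged by fluorescence microscopy at 20×; internalization confirmed by confocal optical sectioning, 40× oil lens, 1.64 μm steps.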

[2] = test system: MDA-MB-435; assay: Drug uptake in human MDA-MB-435 cells assessed as increase in fluorescently labeled cells at 10 '-5 mol/L after 30 mins by FACS analysis relative to WNleEAAYQRFL peptide; type: ADME, cell-based; conditions: mda-mb-435, 0.5 h, 10 µM
Outline: (§1)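 Cells grown to 80% confluence, trypsinized, seeded at 10^6 per well for 24 h at 37 °C, then exposed to FITC-labeled peptides at 10−5 mol/L in serum-free medium for 30 min at 37 °C. Washed three times with PBS, trypsinized to strip surface-bound peptide, analyzed by flow cytometry. Untreated-cell autofluorescence set the cutoff for labeled cells. Repeated 2−3 times.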

[3] = test system: MDA-MB-231; assay: Drug uptake in human MDA-MB-231 cells assessed as increase in fluorescently labeled cells at 10 '-5 mol/L after 30 mins by FACS analysis relative to WNleEAAYQRFL peptide; type: ADME, cell-based; conditions: mda-mb-231, 0.5 h, 10 µM; outline: as §1
[4] = test system: MCF7; assay: Drug uptake in human MCF7 cells assessed as increase in fluorescently labeled cells at 10 '-5 mol/L after 30 mins by FACS analysis relative to WNleEAAYQRFL peptide; type: ADME, cell-based; conditions: mcf7, 0.5 h, 10 µM; outline: as §1
[5] = species on record: Homo sapiens; assay: Binding affinity to human MDA-MB-435 cell membrane at 10 '-5 mol/L after 30 mins by fluorescence microscopy
Outline: (§2)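 MDA-MB-435 or HUVEC cells (50,000) grown on coverslips for 24 h at 37 °C, then exposed to FITC-labelled peptide at 10−5 mol/L in serum-free medium for 30 min at 37 °C. Cells washed, fixed on ice in 2% formaldehyde for 20 min, nuclei stained with DAPI. Imaged by fluorescence microscopy (20×); the same samples were taken to confocal optical sectioning (40× oil) to confirm internalization.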

[6] = test system: MDA-MB-435; assay: Drug uptake in human MDA-MB-435 cells at 10 '-5 mol/L after 30 mins by confocal microscopy; type: ADME, cell-based; conditions: mda-mb-435, 0.5 h, 10 µM; outline: as §2
[7] = test system: HUVEC; assay: Drug uptake in human HUVEC cells at 10 '-5 mol/L after 30 mins by confocal microscopy; type: ADME, cell-based; conditions: 0.5 h, 10 µM; outline: as §2
[8] = test system: Serum; assay: Proteolytic stability in human serum assessed as compound degradation from 0.5 to 24 hrs by RP-HPLC analysis; type: ADME, cell-free
Outline: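 25% human serum in RPMI, equilibrated at 37 °C, with peptide added from a 1 mM aqueous stock. Aliquots taken at 0, 0.5, 1, 5 and 24 h, proteins precipitated with methanol at 4 °C and spun down. Supernatant run on C18 RP-HPLC with a 12−100% IPA/water gradient, detection at 214 nm. Peaks quantified by area; identity checked by MALDI-TOF.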

[9] = test system: Liver; assay: Proteolytic stability in CD1 mouse liver homogenate up to 48 hrs by RP-HPLC analysis; type: ADME, tissue-based; conditions: tissue homogenate
Outline: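 Homogenate prepared from male CD-1 mouse liver in ice-cold HEPES pH 7.4, centrifuged, and its protein set by BCA. Peptide stock (1 mM in 5% ACN/water) diluted into homogenate plus RPMI pH 7.4 (2.94 mg protein total), shaken at 37 °C up to 48 h. Timed aliquots analyzed by RP-HPLC.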

[10] = Cytotoxicity against human MDA-MB-435 cells assessed as cell viability up to 100 uM by MTT assay; type: cell-based; conditions: read-out: Activity
Outline: (§3)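 MDA-MB-435 cells seeded at 1 × 10^4 cells/well in serum-free RPMI with antibiotics, 37 °C, 5% CO2; after 24 h, peptides (1−100 μM, made up in sterile water) added for 48 h; doxorubicin positive control, untreated negative control. MTT (5 mg/mL medium) 3.5 h, formazan dissolved in DMSO, A570 with 650 nm reference. Viability = absorbance treated/untreated; triplicate, mean.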

[11] = test system: MCF-10A; assay: Drug uptake by human MCF10A cells assessed as increase in fluorescently labeled cells after 30 mins by FACS analysis relative to untreated control; type: ADME, cell-based; conditions: 0.5 h; outline: as §1
[12] = test system: HUVEC; assay: Drug uptake in human HUVEC cells assessed as increase in fluorescently labeled cells after 30 mins by FACS analysis relative to untreated control; type: ADME, cell-based; conditions: 0.5 h; outline: as §1
[13] = test system: MDA-MB-435; assay: Growth inhibition of human MDA-MB-435 cells at 15 uM by MTT assay; type: functional, cell-based; outline: as §3
[14] = test system: MDA-MB-435; assay: Drug uptake in human MDA-MB-435 cells assessed as increase in fluorescently labeled cells at 10 '-5 mol/L after 30 mins by FACS analysis relative to untreated control; type: ADME, cell-based; conditions: mda-mb-435, 0.5 h, 10 µM
Outline: (§4)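 Cells grown to 80% confluence, trypsinized, seeded at 10^6 per well and cultured 24 h. They were then exposed to FITC-peptide at 10−5 mol/L in serum-free medium for 30 min at 37 °C, washed, and trypsinized to strip surface-bound peptide. Read by flow cytometry as percent cells above the autofluorescence cutoff of untreated cells. Repeated 2−3 times.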

[15] = test system: MCF7; assay: Drug uptake in human MCF7 cells assessed as increase in fluorescently labeled cells at 10 '-5 mol/L after 30 mins by FACS analysis relative to untreated control; type: ADME, cell-based; conditions: mcf7, 0.5 h, 10 µM; outline: as §4
[16] = test system: MDA-MB-231; assay: Drug uptake in human MDA-MB-231 cells assessed as increase in fluorescently labeled cells at 10 '-5 mol/L after 30 mins by FACS analysis relative to untreated control; type: ADME, cell-based; conditions: mda-mb-231, 0.5 h, 10 µM; outline: as §4
[17] = test system: MDA-MB-435; assay: Binding affinity to human MDA-MB-435 cells assessed as decrease in fluorescence after 30 mins by FACS analysis in the presence of unlabelled compound; type: functional, cell-based
Outline: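 Competition assay by flow cytometry in MDA-MB-435 cells. FITC-labelled peptide at 10−5 mol/L was co-incubated with a 50-fold excess of the same unlabelled peptide for 30 min at 37 °C. Cells washed with ice-cold PBS, then FACS as in the uptake assay. Repeated 2−3 times.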

[18] = test system: MDA-MB-435; assay: Binding affinity to human MDA-MB-435 cells by CyQuant GR fluorescent dye-based assay; type: functional, cell-based
[19] = test system: Serum; assay: Proteolytic stability in human serum assessed as compound degradation after 30 mins by RP-HPLC analysis; type: ADME, cell-free; conditions: 0.5 h
Outline: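 Final mix of 25% human serum in RPMI, equilibrated at 37 °C for 15 min. Peptide added from a 1 mM water stock (100 μL into 1 mL total). Aliquots taken at 0, 0.5, 1, 5 and 24 h and quenched in methanol; serum proteins pelleted. Supernatant analysed by RP-HPLC (12–100% IPA/water, 214 nm); peaks integrated, with fragments identified by MALDI-TOF.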

[20] = test system: Liver; assay: Proteolytic stability in CD1 mouse liver homogenate after 15 mins by RP-HPLC analysis; type: ADME, tissue-based; conditions: tissue homogenate, 0.25 h
Outline: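 Liver homogenate from male CD-1 mice, made in ice-cold HEPES pH 7.4 and centrifuged; supernatant adjusted to 14.7 mg/mL protein. Peptide added from a 1 mM stock in 5% ACN/water (100 μL) to 200 μL homogenate plus 700 μL RPMI, pH 7.4 (2.94 mg protein). Incubated at 37 °C with shaking, sampled at intervals, and analysed by RP-HPLC.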

| Molecule | Drug uptake [1] | fold change (FC) [2] | fold change (FC) [3] | fold change (FC) [4] | Activity [5] | Drug uptake [6] | Drug uptake [7] | Stability [8] | Stability [9] | viability [10] | Drug uptake [11] | Drug uptake [12] | growth inhibition (GI) [13] | Drug uptake [14] | Drug uptake [15] | Drug uptake [16] | Activity [17] | pKd [18] | Stability [19] | Stability [20] |
| --- | --- | --- | --- | --- | --- | --- | --- | --- | --- | --- | --- | --- | --- | --- | --- | --- | --- | --- | --- | --- |
| CCCC[C@H](NC(=O)C[C@H](N)C(=O)NCc1cccc2ccccc12)C(=O)N[C@@H](CCC(=O)O)C(=O)N[C@@H](CC(=O)N[C@@H](C)C(=O)N[C@@H](Cc1ccc(O)cc1)C(=O)N[C@@H](CCC(N)=O)C(=O)N[C@@H](CC(=O)N[C@@H](Cc1ccccc1)C(=O)N[C@@H](CC(C)C)C(=O)O)C(=O)NCCCCN)C(=O)NC | Active | 3 | 3 | 3 | Active | Active | Not Active | Stable | Stable | > 98% | 50% | 30% | – | – | – | – | – | – | – | – |
| CCCC[C@H](NC(=O)C[C@H](N)C(=O)NCc1cccc2ccccc12)C(=O)N[C@@H](CCC(=O)O)C(=O)N[C@@H](C)C(=O)N[C@@H](CC(=O)N[C@@H](Cc1ccc(O)cc1)C(=O)N[C@@H](CCC(N)=O)C(=O)N[C@@H](CC(=O)N[C@@H](Cc1ccccc1)C(=O)N[C@@H](CC(C)C)C(=O)O)C(=O)NCCCCN)C(=O)NC | – | 3 | 3 | 3 | – | – | – | Stable | Stable | > 98% | 55% | 35% | – | – | – | – | – | – | – | – |
| COc1cccc2c1C(=O)c1c(O)c3c(c(O)c1C2=O)C[C@@](O)(C(=O)CO)C[C@@H]3O[C@H]1C[C@H](N)[C@H](O)[C@H](C)O1 | – | – | – | – | – | – | – | – | – | – | – | – | Active | – | – | – | – | – | – | – |
| CCCC[C@@H](NC(=O)[C@@H](N)Cc1c[nH]c2ccccc12)C(=O)N[C@@H](CCC(=O)O)C(=O)N[C@@H](C)C(=O)N[C@@H](C)C(=O)N[C@@H](Cc1ccc(O)cc1)C(=O)N[C@@H](CCC(N)=O)C(=O)N[C@H](CCCNC(=N)N)C(=O)N[C@@H](Cc1ccccc1)C(=O)N[C@@H](CC(C)C)C(=O)O (HELM PEPTIDE1{W.[CCCC[C@@H](N[*:1])C(=O)[*:2]].E.A.A.Y.Q.[dR].F.L}$$$$V2.0) | – | 3.5 | 3.5 | 3.5 | Active | Active | Not Active | Stable | Stable | > 98% | 36% | 12% | – | 35% | 68% | 45% | inactive | – | – | – |
| CCCC[C@H](NC(=O)[C@@H](N)Cc1c[nH]c2ccccc12)C(=O)N[C@@H](CCC(=O)O)C(=O)N[C@@H](C)C(=O)N[C@@H](C)C(=O)N[C@@H](Cc1ccc(O)cc1)C(=O)N[C@@H](CCC(N)=O)C(=O)N[C@@H](CCCNC(=N)N)C(=O)N[C@@H](Cc1ccccc1)C(=O)N[C@@H](CC(C)C)C(=O)O (HELM PEPTIDE1{W.[Nle].E.A.A.Y.Q.R.F.L}$$$$V2.0) | – | – | – | – | – | – | – | – | – | – | – | – | – | 10% | 22% | 16% | – | 4.38 | Unstable | Unstable |
| H-WEEAAYQRFL-OH | – | – | – | – | – | – | – | – | – | – | – | – | – | 14% | 60% | 33% | – | – | – | – |

Source: ChEMBL document CHEMBL1914448, “Proteolytically stable cancer targeting peptides with high affinity for breast cancer cells” (J Med Chem, 2011)
